This note sets out measurements from ChEMBL document CHEMBL1138558, “Synthesis of some new 1,2,4-triazoles, their Mannich and Schiff bases and evaluation of their antimicrobial activities” (2009).

Active and inactive are the calls of the source. The rule behind the calls is not given here.

What all share (assay type): functional
The subject of test [1] is Yersinia pseudotuberculosis. The test is described as follows: Antimicrobial activity against Yersinia pseudotuberculosis ATCC 911 at 10 mg/mL after 18 hrs by agar-well diffusion method. The settings on record: for zone of inhibition at 10000 µg/mL: ATCC 911, 18 h, read-out: IZ. An outline of the steps:
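Bacteria suspended in Mueller Hinton broth at about 10⁶ cfu/mL, flood-inoculated onto Mueller Hinton agar and dried. Test substance placed into 5-mm wells bored with a sterile cork-borer. Incubation 18 h at 35 °C, then the inhibition zone around each well measured.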

A further test concerns Candida tropicalis. Briefly: Antimicrobial activity against Candida tropicalis ATCC 13803 at 10 mg/mL after 18 hrs by agar-well diffusion method. The conditions noted are these: for zone of inhibition at 10000 µg/mL: ATCC 13803, 18 h, read-out: IZ. An outline of the steps: (§1)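 Candida cultures were suspended in Mueller Hinton broth at about 10⁶ cfu/mL, flood-inoculated onto Sabouraud dextrose agar and dried. Test solution was loaded into 5-mm wells bored in the agar. Plates were incubated 18 h at 35 °C, and activity was scored as the inhibition zone around each well.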

For the next test, the system named is Bacillus cereus. The test is described as follows: Antimicrobial activity against Bacillus cereus 702 Roma at 10 mg/mL after 18 hrs by agar-well diffusion method. The settings on record: for zone of inhibition at 10000 µg/mL: read-out: IZ. The gist of the method: (§2)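 Agar-well diffusion: each bacterium suspended in Mueller Hinton broth at about 10⁶ cfu/mL, flood-inoculated onto Mueller Hinton agar and dried. 5-mm wells were cut with a sterile cork-borer and filled with the test solution. Plates were incubated 18 h at 35 °C. The read-out was the diameter of the inhibition zone.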

The subject of a further test is Enterococcus faecalis. Briefly: Antimicrobial activity against Enterococcus faecalis ATCC 29212 at 10 mg/mL after 18 hrs by agar-well diffusion method. The settings on record: for zone of inhibition at 10000 µg/mL: ATCC 29212, 18 h, read-out: IZ. The gist of the method: as §2
In a further test the test system is Candida albicans. Briefly: Antimicrobial activity against Candida albicans ATCC 60193 at 10 mg/mL after 18 hrs by agar-well diffusion method. The conditions noted are these: for zone of inhibition at 10000 µg/mL: ATCC 60193, 18 h, read-out: IZ. An outline of the steps:
as §1

In a further test the test system is Pseudomonas aeruginosa. The test is described as follows: Antimicrobial activity against Pseudomonas aeruginosa ATCC 27853 at 10 mg/mL after 18 hrs by agar-well diffusion method. The conditions noted are these: for zone of inhibition at 10000 µg/mL: ATCC 27853, 18 h, read-out: IZ. An outline of the steps:
as §2

A further test has as its system Escherichia coli. Briefly: Antimicrobial activity against Escherichia coli ATCC 25922 at 10 mg/mL after 18 hrs by agar-well diffusion method. The settings on record: for zone of inhibition at 10000 µg/mL: ATCC 25922, 18 h, read-out: IZ. The gist of the method:
as §2

For another test, the system named is Staphylococcus aureus. Briefly: Antimicrobial activity against Staphylococcus aureus ATCC 25923 at 10 mg/mL after 18 hrs by agar-well diffusion method. The conditions noted are these: for zone of inhibition at 10000 µg/mL: ATCC 25923, 18 h, read-out: IZ. The gist of the method: as §2

On to `S=c1n(CNCCN2CCOCC2)nc(-c2ccncc2)n1-c1ccccc1`, for which the zone of inhibition at 10000 µg/mL came out at 22 mm in test [1]; 15 mm with Bacillus cereus; 16 mm with Enterococcus faecalis; 14 mm in the test on Pseudomonas aeruginosa; 20 mm in the test on Escherichia coli; 21 mm in the test on Staphylococcus aureus. Further, the “inhibition zone (IZ)” value in the test with Candida tropicalis and in the test on Candida albicans was “inactive” each time.

In the case of `Cc1ccc(NC(=S)NNC(=O)CSc2nnc(-c3ccncc3)n2-c2ccccc2)cc1`, the “inhibition zone (IZ)” value (in test [1]; in the test on Bacillus cereus; in the test on Enterococcus faecalis; in the test with Pseudomonas aeruginosa; with Escherichia coli; in the test with Staphylococcus aureus) was “inactive” in each case. Further, the zone of inhibition at 10000 µg/mL with Candida tropicalis and in the test with Candida albicans was 7 mm in each case.

For the molecule `Cc1ccc(-n2c(CSc3nnc(-c4ccncc4)n3-c3ccccc3)nn(CN3CCN(C)CC3)c2=S)cc1`, the “inhibition zone (IZ)” value (in test [1]; in the test with Candida tropicalis; with Bacillus cereus; in the test on Enterococcus faecalis; in the test on Candida albicans; in the test with Pseudomonas aeruginosa) was “inactive” in each case. Moreover, the “inhibition zone (IZ)” value in the test on Escherichia coli and in the test on Staphylococcus aureus was “inactive” throughout.

On to `O=C(CSc1nnc(-c2ccncc2)n1-c1ccccc1)N/N=C/c1ccc(F)cc1`, for which the zone of inhibition at 10000 µg/mL came out at 25 mm in test [1]; 23 mm in the test with Bacillus cereus; 30 mm in the test on Enterococcus faecalis; 38 mm in the test on Pseudomonas aeruginosa; 30 mm with Escherichia coli; 30 mm in the test on Staphylococcus aureus. Also, the “inhibition zone (IZ)” value in the test with Candida tropicalis and with Candida albicans was “inactive” throughout.

Take `CSc1nnc(-c2ccncc2)n1-c1ccccc1`: the zone of inhibition at 10000 µg/mL in test [1] turned out to be 30 mm; with Candida tropicalis it was 9 mm; in the test with Bacillus cereus, 30 mm; with Enterococcus faecalis, 30 mm; with Candida albicans, 9 mm; in the test on Pseudomonas aeruginosa it was 30 mm. Moreover, the zone of inhibition at 10000 µg/mL in the test with Escherichia coli stood at 30 mm; with Staphylococcus aureus, 25 mm.

In the case of `S=c1oc(CSc2nnc(-c3ccncc3)n2-c2ccccc2)nn1CNCCN1CCOCC1`, the “inhibition zone (IZ)” value (in test [1]; in the test on Candida tropicalis; in the test on Bacillus cereus; with Enterococcus faecalis; in the test with Candida albicans; in the test with Pseudomonas aeruginosa) was “inactive” in each case. Moreover, in the test with Staphylococcus aureus, the “inhibition zone (IZ)” value was “inactive”. The zone of inhibition at 10000 µg/mL with Escherichia coli is 6 mm.

As for `Cc1ccc(N(C)c2nnc(CSc3nnc(-c4ccncc4)n3-c3ccccc3)s2)cc1`, the zone of inhibition at 10000 µg/mL in test [1] stood at 16 mm; in the test with Bacillus cereus, 17 mm; with Enterococcus faecalis, 7 mm; in the test on Pseudomonas aeruginosa, 15 mm; in the test on Escherichia coli, 28 mm; with Staphylococcus aureus, 22 mm. In addition, the “inhibition zone (IZ)” value in the test with Candida tropicalis and with Candida albicans was “inactive” in each case.

Regarding `S=c1n(CN2CCN(Cn3nc(-c4ccncc4)n(-c4ccccc4)c3=S)CC2)nc(-c2ccncc2)n1-c1ccccc1`, the “inhibition zone (IZ)” value (in test [1]; in the test on Candida tropicalis; in the test on Bacillus cereus; in the test on Enterococcus faecalis; with Candida albicans; with Pseudomonas aeruginosa) was “inactive” each time. The “inhibition zone (IZ)” value in the test on Escherichia coli and with Staphylococcus aureus was “inactive” in each case.

On to `Sc1nnc(-c2ccncc2)n1-c1ccccc1`, for which the “inhibition zone (IZ)” value (in test [1]; in the test with Candida tropicalis; in the test on Bacillus cereus; in the test on Enterococcus faecalis; in the test with Candida albicans; with Pseudomonas aeruginosa) was “inactive” in each case. The “inhibition zone (IZ)” value in the test on Escherichia coli and with Staphylococcus aureus was “inactive” throughout.

`Sc1nnc(CSc2nnc(-c3ccncc3)n2-c2ccccc2)o1`: the “inhibition zone (IZ)” value (in test [1]; in the test with Enterococcus faecalis; with Pseudomonas aeruginosa; with Escherichia coli) was “inactive” throughout. Moreover, the zone of inhibition at 10000 µg/mL in the test with Candida tropicalis was determined as 6 mm; in the test with Bacillus cereus it was 6 mm; in the test on Candida albicans, 6 mm; in the test on Staphylococcus aureus it was 8 mm.

For the molecule `CCOC(=O)CSc1nnc(-c2ccncc2)n1-c1ccccc1`, the “inhibition zone (IZ)” value (in test [1]; with Bacillus cereus; with Enterococcus faecalis; in the test on Pseudomonas aeruginosa; in the test on Escherichia coli; in the test on Staphylococcus aureus) was “inactive” throughout. In addition, the zone of inhibition at 10000 µg/mL with Candida tropicalis and in the test on Candida albicans was 13 mm in each case.

Consider `O=C(CSc1nnc(-c2ccncc2)n1-c1ccccc1)N/N=C/c1ccccc1O`, for which the zone of inhibition at 10000 µg/mL is 30 mm in test [1]; 25 mm with Bacillus cereus; 30 mm in the test on Enterococcus faecalis; 30 mm in the test on Pseudomonas aeruginosa; 30 mm in the test with Escherichia coli; 25 mm with Staphylococcus aureus. Besides, the “inhibition zone (IZ)” value in the test on Candida tropicalis and with Candida albicans was “inactive” throughout.

As for `Cc1ccc(-n2c(S)nnc2CSc2nnc(-c3ccncc3)n2-c2ccccc2)cc1`, the “inhibition zone (IZ)” value (in test [1]; in the test with Candida tropicalis; in the test with Candida albicans; in the test on Pseudomonas aeruginosa; with Escherichia coli; in the test with Staphylococcus aureus) was “inactive” throughout. Besides, the zone of inhibition at 10000 µg/mL with Bacillus cereus was 6 mm; in the test with Enterococcus faecalis it was 15 mm.

Consider `COc1ccc(/C=N/NC(=O)CSc2nnc(-c3ccncc3)n2-c2ccccc2)cc1`, for which the zone of inhibition at 10000 µg/mL stood at 30 mm in test [1]; 25 mm in the test with Bacillus cereus; 28 mm with Enterococcus faecalis; 30 mm in the test with Pseudomonas aeruginosa; 24 mm in the test with Escherichia coli; 28 mm in the test on Staphylococcus aureus. For the same molecule, the “inhibition zone (IZ)” value with Candida tropicalis and in the test on Candida albicans was “inactive” in each case.

For the molecule `Cc1ccc(Nc2nnc(CSc3nnc(-c4ccncc4)n3-c3ccccc3)s2)cc1`, the zone of inhibition at 10000 µg/mL in test [1] stood at 22 mm; in the test on Bacillus cereus, 20 mm; in the test on Enterococcus faecalis it was 20 mm; in the test on Pseudomonas aeruginosa, 35 mm; in the test with Escherichia coli, 31 mm; in the test on Staphylococcus aureus it was 25 mm. Besides, the “inhibition zone (IZ)” value with Candida tropicalis and in the test with Candida albicans was “inactive” in each case.

With `O=C(CSc1nnc(-c2ccncc2)n1-c1ccccc1)N/N=C/c1c(Cl)cccc1Cl`, the “inhibition zone (IZ)” value (in test [1]; in the test on Candida tropicalis; with Bacillus cereus; in the test with Enterococcus faecalis; in the test with Candida albicans; in the test with Pseudomonas aeruginosa) was “inactive” throughout. The “inhibition zone (IZ)” value in the test with Escherichia coli and in the test on Staphylococcus aureus was “inactive” throughout.

On to `O=C(CSc1nnc(-c2ccncc2)n1-c1ccccc1)N/N=C/c1ccccn1`, for which the zone of inhibition at 10000 µg/mL was determined as 30 mm in test [1]; 20 mm with Bacillus cereus; 20 mm with Enterococcus faecalis; 40 mm with Pseudomonas aeruginosa; 42 mm in the test with Escherichia coli; 24 mm in the test on Staphylococcus aureus. The “inhibition zone (IZ)” value in the test on Candida tropicalis and in the test with Candida albicans was “inactive” throughout.

Regarding `CN1CCN(Cn2nc(-c3ccncc3)n(-c3ccccc3)c2=S)CC1`, the zone of inhibition at 10000 µg/mL is 24 mm in test [1]; 23 mm with Bacillus cereus; 28 mm in the test with Enterococcus faecalis; 30 mm in the test with Pseudomonas aeruginosa; 24 mm in the test on Escherichia coli; 24 mm in the test on Staphylococcus aureus. Further, the “inhibition zone (IZ)” value in the test with Candida tropicalis and in the test on Candida albicans was “inactive” throughout.
